Experiments:
[1] = test system: Hepatitis C virus; test: Effective concentration to inhibit 50% of hepatitis C virus replication in a cell culture model; format: functional, organism-based, Hepacivirus hominis
Method in brief: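 HCV replicon Huh-Luc/neo cells grown to confluence, then treated with varying drug concentrations in DMEM with 10% dFBS for 3 days. Medium was removed and cells lysed in passive lysis buffer, shaken 15 min at room temperature. Lysate was mixed with luciferase substrate and luminescence read immediately as the measure of replicon activity.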

[2] = test system: Hepatitis B virus; test: Effective concentration to inhibit 50% of hepatitis B virus replication in a cell culture model; format: functional, organism-based
[3] = test system: Human gammaherpesvirus 4; test: Effective concentration to inhibit 50% of epstein Barr virus replication in a cell culture model; format: functional, organism-based
[4] = test system: Human alphaherpesvirus 1; test: Effective concentration to inhibit 50% of herpes simplex virus type 1 replication in a cell culture model; format: functional, organism-based
[5] = test system: CCRF-CEM; test: Cytotoxicity against CEM cell lines of human; format: functional; conditions: read-out: ID50 (the source's name)
[6] = Effective concentration to inhibit 50% of human immunodeficiency virus replication in a cell culture model; format: functional
[7] = test system: Human alphaherpesvirus 2; test: Effective concentration to inhibit 50% of herpes simplex virus type 2 replication in a cell culture model; format: functional, organism-based
[8] = test system: MT2; test: Cytotoxicity against MT-2 cell lines of human; format: functional; conditions: read-out: ID50 (the source's name)

Structure (SMILES)	EC50 [1] [µM]	EC50 [2] [µM]	EC50 [3] [µM]	EC50 [4] [µM]	IC50 [5] [µM]	EC50 [6] [µM]	EC50 [7] [µM]	IC50 [8] [µM]
COc1ccc(-c2c3c(cc4ccc5c(c24)OCO5)C(=O)NC3)cc1OC	3	> 10	> 20	0.6	5	> 16	0.5	16
Nc1ccn([C@H]2CC[C@@H](CO)O2)c(=O)n1 [ZALCITABINE]	–	–	–	–	5	0.8	–	70
O=C1OCc2c1cc1c(Br)cc3c(c1c2-c1ccc2c(c1)OCO2)OCO3	> 10	> 40	> 15	> 50	100	> 100	> 50	> 100
O=C1c2cc3ccc4c(c3c(-c3ccc5c(c3)OCO5)c2CN1CCCO)OCO4	> 10	> 0.9	> 20	5	6	> 8	7	8
COc1ccc(-c2c(C(=O)O)c(C(N)=O)cc3ccc4c(c23)OCO4)cc1OC	3	0.8	> 20	0.8	3	> 10	> 3	10
COC1=NC(=O)c2c1cc1ccc3c(c1c2-c1ccc2c(c1)OCO2)OCO3	> 10	> 5	> 20	> 50	> 100	> 100	> 50	> 100
CCOC(=O)c1c(C(=O)OCC)c(-c2ccc3c(c2)OCO3)c2c3c(ccc2c1OC)OCO3	> 10	> 20	> 20	> 50	> 100	> 24	> 50	24
O=C1c2cc3ccc4c(c3c(-c3ccc5c(c3)OCO5)c2C(=O)N1O)OCO4	> 10	> 10	> 5	> 30	17	> 16	> 30	16
COc1ccc(-c2c3c(cc4ccc5c(c24)OCO5)C(=O)NC3=O)cc1OC	–	0.8	–	–	–	–	–	–
O=C1c2cc3ccc4c(c3c(-c3ccc5c(c3)OCO5)c2CN1CCCOCc1ccccc1)OCO4	10	> 20	> 20	13	67	> 28	> 20	28
O=C(O)c1cc2ccc3c(c2c(-c2ccc4c(c2)OCO4)c1COCc1ccccc1)OCO3	> 10	> 10	> 20	> 25	> 50	> 48	> 25	48
CN(C)C(=O)c1cc2ccc3c(c2c(-c2ccc4c(c2)OCO4)c1C(=O)O)OCO3	> 10	> 10	> 20	> 50	76	> 70	> 50	70
COC(=O)c1c(C(=O)O)cc2ccc3c(c2c1-c1ccc2c(c1)OCO2)OCO3	> 10	> 20	> 20	> 50	74	> 90	> 50	90
CN1Cc2c(cc3ccc4c(c3c2-c2ccc3c(c2)OCO3)OCO4)C1=O	> 3	> 20	> 20	0.67	6	> 8	1	8
O=C(OCc1ccccc1)c1cc2ccc3c(c2c(-c2ccc4c(c2)OCO4)c1COCc1ccccc1)OCO3	10	> 10	> 20	> 50	50	> 100	> 50	100
O=C1NC(=O)c2c1cc1ccc3c(c1c2-c1ccc2c(c1)OCO2)OCO3	–	> 10	–	–	–	–	–	–

Reference: ChEMBL document CHEMBL1141180, “Synthesis and antiviral activity of helioxanthin analogues” (J Med Chem, 2005)
